# Data taken from article PMC6510378 (Clinical and Translational Science, 2019).
# Assay: SAD study plasma PK, single oral dose, healthy young subjects
# Assay type: in vivo, human
# Conditions: for Cmax / Tmax / AUC(0-inf) / half-life: human, plasma, po; for AUC(0-inf): AUCinf; for half-life: t½
# Outline: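 Healthy adults aged 18–55, randomized 6 active : 2 placebo per cohort, received a single fasted oral dose (1–60 mg) with 240 mL water. Serial blood was drawn predose to 72 h, plus 96 and 120 h in the 6, 30 and 60 mg cohorts. Plasma drug was measured by validated HPLC-MS/MS, with below-limit values set to zero. Dose proportionality used a power model on log-transformed dose.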
# [1] = 3 mg, Median, single oral dose 3 mg, n=6
# [2] = 3 mg, Min–max, single oral dose 3 mg, n=6
# [3] = 6 mg, Mean (SD), single oral dose 6 mg, n=6
# [4] = 6 mg, Median, single oral dose 6 mg, n=6
# [5] = 6 mg, Min–max, single oral dose 6 mg, n=6
# [6] = 10 mg, Mean (SD), single oral dose 10 mg, n=3
# [7] = 10 mg, Median, single oral dose 10 mg, n=3
# [8] = 10 mg, Min–max, single oral dose 10 mg, n=3
# [9] = 10 mg, Median, single oral dose 10 mg, n=6
# [10] = 10 mg, Min–max, single oral dose 10 mg, n=6
# [11] = 30 mg, Mean (SD), single oral dose 30 mg, n=6
# [12] = 30 mg, Median, single oral dose 30 mg, n=6
# [13] = 30 mg, Min–max, single oral dose 30 mg, n=6
# [14] = 60 mg, Mean (SD), single oral dose 60 mg, n=6
# [15] = 60 mg, Median, single oral dose 60 mg, n=6
# [16] = 60 mg, Min–max, single oral dose 60 mg, n=6
smiles,measurement,setting,value
Cn1c(-c2ccc(C(N)=O)cc2F)nnc1C(C)(C)Oc1c(F)cc(Cl)cc1F [ASP3662],Cmax,"1 mg, Mean (SD), single oral dose 1 mg, n=6",0.0433 ng/mL
same,Cmax,"1 mg, Min–max, single oral dose 1 mg, n=6",< 0.14 ng/mL
same,Tmax,"1 mg, Median, single oral dose 1 mg, n=2",0.75 h
same,Tmax,"1 mg, Min–max, single oral dose 1 mg, n=2",0.5 to 1 h
same,Cmax,"3 mg, Mean (SD), single oral dose 3 mg, n=6",3.54 ng/mL
same,Cmax,[1],1.6 ng/mL
same,Cmax,[2],0.38 to 9.24 ng/mL
same,Tmax,[1],2.5 h
same,Tmax,[2],1 to 4.02 h
same,AUC(0-inf),[3],405 ng·h/mL
same,AUC(0-inf),[4],410 ng·h/mL
same,AUC(0-inf),[5],169 to 660 ng·h/mL
same,Cmax,[3],28 ng/mL
same,Cmax,[4],30.5 ng/mL
same,Cmax,[5],10.8 to 43.7 ng/mL
same,Tmax,[4],1.75 h
same,Tmax,[5],1 to 4 h
same,half-life,[3],37.7 h
same,half-life,[4],37.9 h
same,half-life,[5],28.5 to 46.3 h
same,AUC(0-inf),[6],858 ng·h/mL
same,AUC(0-inf),[7],953 ng·h/mL
same,AUC(0-inf),[8],620 to 1000 ng·h/mL
same,Cmax,"10 mg, Mean (SD), single oral dose 10 mg, n=6",64 ng/mL
same,Cmax,[9],60.9 ng/mL
same,Cmax,[10],49 to 93.6 ng/mL
same,Tmax,[9],1.75 h
same,Tmax,[10],1 to 6 h
same,half-life,[6],19.5 h
same,half-life,[7],21.9 h
same,half-life,[8],13.7 to 23 h
same,AUC(0-inf),[11],3620 ng·h/mL
same,AUC(0-inf),[12],3370 ng·h/mL
same,AUC(0-inf),[13],1630 to 6770 ng·h/mL
same,Cmax,[11],258 ng/mL
same,Cmax,[12],239 ng/mL
same,Cmax,[13],151 to 386 ng/mL
same,Tmax,[12],3.5 h
same,Tmax,[13],1.5 to 4 h
same,half-life,[11],17.6 h
same,half-life,[12],17.4 h
same,half-life,[13],14.5 to 20.2 h
same,AUC(0-inf),[14],8190 ng·h/mL
same,AUC(0-inf),[15],8460 ng·h/mL
same,AUC(0-inf),[16],5440 to 12500 ng·h/mL
same,Cmax,[14],595 ng/mL
same,Cmax,[15],566 ng/mL
same,Cmax,[16],439 to 865 ng/mL
same,Tmax,[15],3.5 h
same,Tmax,[16],2 to 4 h
same,half-life,[14],14.8 h
same,half-life,[15],14.6 h
same,half-life,[16],13.1 to 17.3 h
same,"CL/F, Mean (SD)","single oral dose 6 mg, n=6",18.38 (9.909) L/hour
same,"CL/F, Median","single oral dose 6 mg, n=6",15.62 L/h
same,"CL/F, Min–max","single oral dose 6 mg, n=6",9.09 to 35.4 L/h
same,"CL/F, Mean (SD)","single oral dose 10 mg, n=3",12.20 (3.403) L/hour
same,"CL/F, Median","single oral dose 10 mg, n=3",10.49 L/h
same,"CL/F, Min–max","single oral dose 10 mg, n=3",9.99 to 16.1 L/h
same,"CL/F, Mean (SD)","single oral dose 30 mg, n=6",10.05 (4.856) L/hour
same,"CL/F, Median","single oral dose 30 mg, n=6",9.012 L/h
same,"CL/F, Min–max","single oral dose 30 mg, n=6",4.43 to 18.4 L/h
same,"CL/F, Mean (SD)","single oral dose 60 mg, n=6",7.933 (2.407) L/hour
same,"CL/F, Median","single oral dose 60 mg, n=6",7.091 L/h
same,"CL/F, Min–max","single oral dose 60 mg, n=6",4.81 to 11.0 L/h
